From ChEMBL document CHEMBL1136894, “New antituberculotics originated from salicylanilides with promising in vitro activity against atypical mycobacterial strains” (Bioorg Med Chem, 2009)
Converted amounts (≈) assume the structure as drawn.

Legend:
[1] = tested on: Mycobacterium kansasii; assay: Antimycobacterial activity against Mycobacterium kansasii CNCTC My 235/80 after 7 days; format: functional; settings: CNCTC My 235/80, 168 h
How it was run: (§1)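 Compounds were added as DMSO solutions to Sula semisynthetic medium at 250, 125, 62, 32, 16, 8, 4, 2 and 1 µmol/L. Two M. kansasii strains were used: CNCTC My 235/80 and clinical isolate 6509/96, each with strain dilution 10^-4. Incubation was at 37 °C, and MIC was read at 7, 14 and 21 days.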

[2] = tested on: Mycobacterium tuberculosis; assay: Antimycobacterial activity against Mycobacterium tuberculosis CNCTC My 331/88 after 14 days; format: functional; settings: CNCTC My 331/88, 336 h
How it was run: (§2)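 Broth dilution in Sula semisynthetic medium, compounds added as DMSO solutions at 250, 125, 62, 32, 16, 8, 4, 2 and 1. Strains came from the Czech National Collection of Type Cultures; the M. tuberculosis inoculum was diluted 10^-3. Cultures were incubated at 37 °C, and MIC was read after 7, 14 and 21 days.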

[3] = Stability assessed as half life in phosphate buffer at pH 7.4 by UV-visible spectroscopy; format: physicochemical
How it was run: (§3)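 Compound in methanolic solution (10 or 20 µL) was added to tempered 7 × 10^-2 M phosphate buffer (2 mL) at pH 7.4 or 5.5, 37 °C. The absorbance decrease at 224 nm was followed by UV/vis.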

[4] = tested on: Mycobacterium kansasii; assay: Antimycobacterial activity against Mycobacterium kansasii CNCTC My 235/80 after 21 days; format: functional; settings: CNCTC My 235/80, 504 h; how it was run: as §1
[5] = tested on: Mycobacterium kansasii; assay: Antimycobacterial activity against Mycobacterium kansasii isolate 6509/96 after 7 days; format: functional; settings: isolate 6509/96, 168 h; how it was run: as §1
[6] = tested on: Mycobacterium avium; assay: Antimycobacterial activity against Mycobacterium avium CNCTC My 330/88 after 21 days; format: functional; settings: CNCTC My 330/88, 504 h; how it was run: as §2
[7] = Selectivity index, ratio of EC50 for human HCT8 cells to MIC for Mycobacterium tuberculosis CNCTC My 331/88; format: functional, HCT-8
How it was run: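 SI is EC50 in HCT-8 cells divided by the M. tuberculosis MIC. HCT-8 cells were grown in EMEM with 5% FBS at 37 °C under 5% CO₂, trypsinised and seeded at 2 × 10⁵ cells/mL. After 24 h the medium was replaced with compound in DMSO. Controls were DMSO alone and 20% DMSO. Absorbance was read at 450 nm 4 h after reagent addition, in triplicate.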

[8] = tested on: Mycobacterium kansasii; assay: Antimycobacterial activity against Mycobacterium kansasii isolate 6509/96 after 14 days; format: functional; settings: isolate 6509/96, 336 h; how it was run: as §1
[9] = tested on: Mycobacterium tuberculosis; assay: Antimycobacterial activity against Mycobacterium tuberculosis CNCTC My 331/88 after 21 days; format: functional; settings: CNCTC My 331/88, 504 h; how it was run: as §2
[10] = tested on: Mycobacterium kansasii; assay: Antimycobacterial activity against Mycobacterium kansasii CNCTC My 235/80 after 14 days; format: functional; settings: CNCTC My 235/80, 336 h; how it was run: as §1
[11] = Stability assessed as half life in phosphate buffer at pH 5.5 by UV-visible spectroscopy; format: physicochemical; how it was run: as §3
[12] = tested on: HCT-8; assay: Cytotoxicity against human HCT8 cells after 72 hrs by XTT assay; format: functional, cell-based; settings: HCT-8, 72 h
How it was run: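 HCT-8 cells were grown in EMEM with 5% FBS at 37 °C under 5% CO2. They were harvested with trypsin, seeded at 2 × 10^5 cells/mL and left 24 h. Medium was then replaced with compound in DMSO. DMSO-only wells served as the viability control and 20% DMSO as the cytotoxic control. Reagent was added for 4 h and absorbance read at 450 nm. Triplicates; EC50 reported.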

[13] = tested on: Mycobacterium kansasii; assay: Antimycobacterial activity against Mycobacterium kansasii isolate 6509/96 after 21 days; format: functional; settings: isolate 6509/96, 504 h; how it was run: as §1
[14] = Lipophilicity, log K by HPLC; format: physicochemical
How it was run: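 Capacity factors k were measured by RP-HPLC and log k was calculated from them.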

[15] = tested on: Mycobacterium avium; assay: Antimycobacterial activity against Mycobacterium avium CNCTC My 330/88 after 14 days; format: functional; settings: CNCTC My 330/88, 336 h; how it was run: as §2

CC(C)[C@@H](NC(=O)OCc1ccccc1)C(=O)Oc1ccc(Cl)cc1C(=O)Nc1ccc(Br)cc1
MIC [1]: 4 µM (≈ 2.24 µg/mL) | MIC [2]: 2 µM (≈ 1.12 µg/mL) | half-life [3]: 15 min | MIC [4]: 8 µM (≈ 4.48 µg/mL) | MIC [5]: 8 µM (≈ 4.48 µg/mL) | MIC [6]: 16 µM (≈ 8.96 µg/mL) | Ratio [7]: 33.35 | MIC [8]: 8 µM (≈ 4.48 µg/mL) | MIC [9]: 4 µM (≈ 2.24 µg/mL) | MIC [10]: 8 µM (≈ 4.48 µg/mL) | half-life [11]: 14.8 min | EC50 [12]: 121 µM | MIC [13]: 8 µM (≈ 4.48 µg/mL) | log K [14]: 0.9805 | MIC [15]: 16 µM (≈ 8.96 µg/mL)

CC(C)[C@H](NC(=O)OCc1ccccc1)C(=O)Oc1ccc(Cl)cc1C(=O)Nc1ccc(Cl)c(Cl)c1
MIC [1]: 4 µM (≈ 2.2 µg/mL) | MIC [2]: 2 µM (≈ 1.1 µg/mL) | MIC [4]: 8 µM (≈ 4.4 µg/mL) | MIC [5]: 8 µM (≈ 4.4 µg/mL) | MIC [6]: 32 µM (≈ 17.6 µg/mL) | MIC [8]: 8 µM (≈ 4.4 µg/mL) | MIC [9]: 4 µM (≈ 2.2 µg/mL) | MIC [10]: 4 µM (≈ 2.2 µg/mL) | MIC [13]: 8 µM (≈ 4.4 µg/mL) | log K [14]: 1.1567 | MIC [15]: 16 µM (≈ 8.8 µg/mL)

O=C(N[C@H](Cc1ccccc1)C(=O)Oc1ccc(Cl)cc1C(=O)Nc1ccc(Cl)cc1)OCc1ccccc1
MIC [1]: 8 µM (≈ 4.51 µg/mL) | MIC [2]: 4 µM (≈ 2.25 µg/mL) | MIC [4]: 8 µM (≈ 4.51 µg/mL) | MIC [5]: 8 µM (≈ 4.51 µg/mL) | MIC [6]: 16 µM (≈ 9.01 µg/mL) | MIC [8]: 8 µM (≈ 4.51 µg/mL) | MIC [9]: 4 µM (≈ 2.25 µg/mL) | MIC [10]: 8 µM (≈ 4.51 µg/mL) | MIC [13]: 16 µM (≈ 9.01 µg/mL) | log K [14]: 1.0678 | MIC [15]: 16 µM (≈ 9.01 µg/mL)

C[C@@H](NC(=O)OCc1ccccc1)C(=O)Oc1ccc(Cl)cc1C(=O)Nc1ccc(Br)cc1
MIC [1]: 4 µM (≈ 2.13 µg/mL) | MIC [2]: 2 µM (≈ 1.06 µg/mL) | MIC [4]: 8 µM (≈ 4.25 µg/mL) | MIC [5]: 8 µM (≈ 4.25 µg/mL) | MIC [6]: 16 µM (≈ 8.51 µg/mL) | MIC [8]: 16 µM (≈ 8.51 µg/mL) | MIC [9]: 4 µM (≈ 2.13 µg/mL) | MIC [10]: 8 µM (≈ 4.25 µg/mL) | MIC [13]: 16 µM (≈ 8.51 µg/mL) | log K [14]: 0.7527 | MIC [15]: 16 µM (≈ 8.51 µg/mL)

O=C(CNC(=O)OCc1ccccc1)Oc1ccc(Cl)cc1C(=O)Nc1cccc(Cl)c1
MIC [1]: 16 µM (≈ 7.57 µg/mL) | MIC [2]: 4 µM (≈ 1.89 µg/mL) | MIC [4]: 16 µM (≈ 7.57 µg/mL) | MIC [5]: 8 µM (≈ 3.79 µg/mL) | MIC [6]: 32 µM (≈ 15.1 µg/mL) | MIC [8]: 16 µM (≈ 7.57 µg/mL) | MIC [9]: 8 µM (≈ 3.79 µg/mL) | MIC [10]: 16 µM (≈ 7.57 µg/mL) | MIC [13]: 16 µM (≈ 7.57 µg/mL) | log K [14]: 0.6119 | MIC [15]: 16 µM (≈ 7.57 µg/mL)

O=C(N[C@H](Cc1ccccc1)C(=O)Oc1ccc(Cl)cc1C(=O)Nc1cccc(Cl)c1)OCc1ccccc1
MIC [1]: 8 µM (≈ 4.51 µg/mL) | MIC [2]: 4 µM (≈ 2.25 µg/mL) | MIC [4]: 16 µM (≈ 9.01 µg/mL) | MIC [5]: 8 µM (≈ 4.51 µg/mL) | MIC [6]: 32 µM (≈ 18 µg/mL) | MIC [8]: 16 µM (≈ 9.01 µg/mL) | MIC [9]: 4 µM (≈ 2.25 µg/mL) | MIC [10]: 16 µM (≈ 9.01 µg/mL) | MIC [13]: 16 µM (≈ 9.01 µg/mL) | log K [14]: 1.0476 | MIC [15]: 16 µM (≈ 9.01 µg/mL)

O=C(N[C@H](Cc1ccccc1)C(=O)Oc1ccc(Cl)cc1C(=O)Nc1ccc(Br)cc1)OCc1ccccc1
MIC [1]: 2 µM (≈ 1.22 µg/mL) | MIC [2]: 2 µM (≈ 1.22 µg/mL) | half-life [3]: 34.3 min | MIC [4]: 4 µM (≈ 2.43 µg/mL) | MIC [5]: 8 µM (≈ 4.86 µg/mL) | MIC [6]: 16 µM (≈ 9.73 µg/mL) | Ratio [7]: 10.61 | MIC [8]: 8 µM (≈ 4.86 µg/mL) | MIC [9]: 4 µM (≈ 2.43 µg/mL) | MIC [10]: 4 µM (≈ 2.43 µg/mL) | half-life [11]: 32.5 min | EC50 [12]: 35.5 µM | MIC [13]: 8 µM (≈ 4.86 µg/mL) | log K [14]: 1.1267 | MIC [15]: 8 µM (≈ 4.86 µg/mL)

O=C(N[C@@H](Cc1ccccc1)C(=O)Oc1ccc(Cl)cc1C(=O)Nc1ccc(Cl)c(Cl)c1)OCc1ccccc1
MIC [1]: 4 µM (≈ 2.39 µg/mL) | MIC [2]: 2 µM (≈ 1.2 µg/mL) | MIC [4]: 8 µM (≈ 4.78 µg/mL) | MIC [5]: 8 µM (≈ 4.78 µg/mL) | MIC [6]: 32 µM (≈ 19.1 µg/mL) | MIC [8]: 8 µM (≈ 4.78 µg/mL) | MIC [9]: 2 µM (≈ 1.2 µg/mL) | MIC [10]: 4 µM (≈ 2.39 µg/mL) | MIC [13]: 8 µM (≈ 4.78 µg/mL) | log K [14]: 1.3056 | MIC [15]: 16 µM (≈ 9.57 µg/mL)

C[C@@H](NC(=O)OCc1ccccc1)C(=O)Oc1ccc(Cl)cc1C(=O)Nc1ccc(Cl)c(Cl)c1
MIC [1]: 8 µM (≈ 4.17 µg/mL) | MIC [2]: 2 µM (≈ 1.04 µg/mL) | MIC [4]: 16 µM (≈ 8.35 µg/mL) | MIC [5]: 4 µM (≈ 2.09 µg/mL) | MIC [6]: 32 µM (≈ 16.7 µg/mL) | MIC [8]: 8 µM (≈ 4.17 µg/mL) | MIC [9]: 4 µM (≈ 2.09 µg/mL) | MIC [10]: 8 µM (≈ 4.17 µg/mL) | MIC [13]: 8 µM (≈ 4.17 µg/mL) | log K [14]: 0.938 | MIC [15]: 16 µM (≈ 8.35 µg/mL)

C[C@@H](NC(=O)OCc1ccccc1)C(=O)Oc1cc(Cl)ccc1C(=O)Nc1ccc(Cl)cc1
MIC [1]: 8 µM (≈ 3.9 µg/mL) | MIC [2]: 4 µM (≈ 1.95 µg/mL) | MIC [4]: 8 µM (≈ 3.9 µg/mL) | MIC [5]: 4 µM (≈ 1.95 µg/mL) | MIC [6]: 16 µM (≈ 7.8 µg/mL) | MIC [8]: 8 µM (≈ 3.9 µg/mL) | MIC [9]: 8 µM (≈ 3.9 µg/mL) | MIC [10]: 8 µM (≈ 3.9 µg/mL) | MIC [13]: 16 µM (≈ 7.8 µg/mL) | log K [14]: 0.6334 | MIC [15]: 16 µM (≈ 7.8 µg/mL)
